NF-kB neuron act: activators of NF-kB expression in neurons, primary screen, cell-based, HTS | human neuronal cells, NF-kB reporter expression; stronger effect = higher value | fold change at 12.5 µM | actives 1.6% (n = 190,000); in the data active means fold change above about 3.3
STAT3 act: IL-6 driven STAT3 reporter potentiators, primary screen, U3A cells, luciferase, luminescence, MLSCN library | IL-6 STAT3-luciferase reporter; 100% = signal with IL-6 EC80 alone | activation (% of control), % at 5.6 µM | actives 0.91% (n = 190,000);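 active means activation above the screen-wide mean of compound activation plus 3 SD, cut at about 130% in these data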
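Test system: Human STAT1-deficient U3A cells with stable STAT3-luciferase reporter | Also added: Interleukin-6, 33 ng/mL | Timing: Compound pre-incubation 1 h before IL-6, then 6 h stimulation at 37 °C | Technique: Luciferase reporter luminescence | Read-out: Percent of IL-6-only median luminescence | Benchmarks: IL-6-only wells as 100% reference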
STAT1 activator: STAT1 signaling activators, primary screen, cell-based, HTS, luciferase reporter; NIH 3T3 STAT1-luciferase reporter, IFN-gamma, luminescence; 100% = IFN-gamma alone, no compound; activation (% of control), % at 5.5 µM; actives 2.6% (n = 200,000); AID 932, 2007;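 active means activation above the screen-wide mean activation plus 3 SD, cut at about 130% in these data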
STAT1 blocker: STAT1 signaling inhibitors, primary screen, cell-based, HTS, luciferase reporter. NIH 3T3 STAT1-luciferase reporter, IFN-gamma, luminescence. inhibition, % at 5.5 µM. actives 0.35% (n = 200,000);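 active means inhibition above a set limit, the mean inhibition across all tested compounds plus 3 SD, cut at about 34% in these data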
APP 5'UTR act: activators of APP 5'UTR luciferase reporter, primary screen, SH-SY5Y cells. actives 1% (n = 190,000). SH-SY5Y APP 5'UTR luciferase reporter, luminescence; zero percent = DMSO vehicle wells. AID 1276, 2008. activation, % at 2 µM;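 active means activation above a set limit, based on mean plus 3 SD of controls, cut at about 140% in these data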
STAT3 inh: IL-6 driven STAT3 reporter inhibitors, primary screen, U3A cells, luciferase, luminescence, MLSCN library; actives 0.89% (n = 190,000); inhibition, % at 5.5 µM; IL-6 STAT3-luciferase reporter; host cell line lacks STAT1;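 active means inhibition above the mean inhibition across all screened compounds plus 3 SD, cut at about 44% in these data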
Hits are given with their value; - = inactive; . = no result shown. This is a sample that favours compounds with a hit; in the whole collection about 4.9% have one here.

SMILES	NF-kB neuron act	STAT3 act	STAT1 activator	STAT1 blocker	APP 5'UTR act	STAT3 inh
O=c1cc(-c2ccc(F)cc2)oc2ccccc12	.	-	133	-	-	-
CCOC(=O)CSc1nc2cc(OCC)ccc2cc1C#N	-	-	-	-	168.3	-
CCN(C(=O)CSc1nc2ccccc2n1CCc1ccccc1)C1CCS(=O)(=O)C1 (centres undefined)	-	-	-	-	-	-
CCCN1C(=O)c2ccccc2NC1c1ccc(C)cc1 (centres undefined)	-	-	-	-	-	-
O=C(NCc1ccc(F)cc1)c1nc(-c2cccs2)no1	-	-	-	-	-	-
CCc1ccc(C2c3[nH]c4ccccc4c3CCN2C(=O)CN2CCN(CC)CC2)cc1 (centres undefined)	-	134	-	-	-	-
Cc1ccc(C2C(C#N)=C(N)Oc3cc(C)oc(=O)c32)o1 (centres undefined)	-	-	-	-	-	-
N#Cc1c(NCCN)nc(NCc2ccccc2)c2c1CCN(Cc1ccccc1)C2	.	-	-	-	-	-
O=C(N/N=C/c1cccc(OC(=O)N2CCOCC2)c1)c1cccs1	-	-	-	-	-	-
O=C(Nc1cccc(-c2cn3c(n2)SCC3)c1)c1ccc2ccccc2n1	-	-	134.6	-	-	-
CN(C(=O)COC(=O)c1nc(Cl)c(Cl)c(Cl)c1Cl)C1CCS(=O)(=O)C1 (centres undefined)	-	-	-	-	-	-
NC(=O)CSc1nnc2ccc(-c3ccc(F)cc3)nn12	-	-	-	-	-	-
CCC1C(=O)n2nc(-c3ccccc3)cc2N=C1C (centres undefined)	-	-	138	-	-	-
COc1ccc(N=c2scc(-c3ccc(S(=O)(=O)N4CCOCC4)cc3)n2CCCO)cc1	-	-	-	-	-	44
CSc1nc(-c2ccccc2)cn1-c1ccc(NC(C)=O)cc1	-	-	-	-	-	-
C(=C\c1nnc(-c2cccs2)o1)/c1ccccc1	5	-	143	-	-	-
COc1ccc(C(=O)Nn2c(SCC(=O)N3CCC(C)CC3)nc3ccccc3c2=O)cc1	-	-	-	63.9	-	88.3
Cc1nc2cc(-c3ccccc3)sc2c(=O)n1N	-	-	-	86.2	-	98.6
CN(C)c1ccc(N=Cc2nc(-c3ccccc3)oc2OC(=O)c2cccc(Cl)c2)cc1	3.43	-	128.8	-	-	-
O=C(Nc1ccc(N2CCOCC2)c(Cl)c1)c1ccc(Br)o1	-	-	139.7	-	-	-
Cc1ccc(Nc2nc(=O)c3cccnc3s2)cc1	4.3	144	137	-	-	-
COc1ccc(C(=O)Nc2nc(-c3cccs3)cs2)cc1	-	-	137	-	-	-
C=CCn1c(O)c(C=Nc2ccccc2)sc1=S	-	-	129	-	-	-
C=C(C)C1CC=C(C)/C(=N\NC(=O)CNc2cccc3ccccc23)C1 (centres undefined)	-	-	-	-	-	-
Cc1ccc(CSc2nnc(-c3ccccn3)n2C)cc1	-	-	-	-	-	-
SMILES	NF-kB neuron act	STAT3 act	STAT1 activator	STAT1 blocker	APP 5'UTR act	STAT3 inh
Cn1c(SCc2ccccc2F)nnc1-c1ccccn1	-	-	142	-	-	-
Cc1cc(C)n2nc(C(=O)Nc3ccc4c(c3)OCO4)cc2n1	3.3	-	129	-	-	-
O=C(Nc1ccc(-c2cn3ccsc3n2)cc1)C1CC1	-	-	-	-	-	-
O=C(Cc1cccs1)N/N=C/C=C/c1ccccc1	-	-	-	-	-	-
CC1=CC(C2CC(=O)N(c3ccc(C)cc3)C2=O)CC2C(=O)N(c3ccc(C)cc3)C(=O)C12 (centres undefined)	-	-	-	-	-	-
O=C(CCCOc1ccc(Cl)cc1)N1CCOCC1	-	-	-	-	-	-
C/C(CCc1ccc2c(c1)OCO2)=N\N=C(/N)SC1CC(=O)N(c2ccccc2F)C1=O (centres undefined)	-	-	-	-	-	-
Cc1cccn2c(CN3CCNC(=O)CC3)c(C(=O)N(C)CCc3ccccc3)nc12	-	-	-	-	-	-
O=C(Cn1cnc2ccccc2c1=O)c1ccc(Br)cc1	-	-	143.8	-	-	-
COc1c(C)cccc1C(=O)Nc1ccc(N2CCN(S(C)(=O)=O)CC2)cc1	-	-	145	-	-	-
Cc1ccc(C(=O)Nc2ccon2)cc1S(=O)(=O)N1CCOCC1	-	-	-	-	-	-
COc1ccc(C)cc1NC(=O)C1COc2ccccc2O1 (centres undefined)	-	-	-	-	-	-
Nc1ccccc1N=Cc1ccc(-c2cccc(Cl)c2)o1	-	-	140	-	-	-
N#C/C(=C\c1ccccc1)c1ccccn1	-	-	130	-	-	-
CC1=NN(c2ccccc2)C(=O)C1N=Nc1ccc(N)cc1 (centres undefined)	-	-	-	-	-	-
N#C/C(=C/c1ccccc1)C(=O)NCc1ccccc1	-	-	-	-	-	-
Cc1ccc(C(=O)Nc2cc([N+](=O)[O-])ccc2F)s1	-	-	-	-	-	-
N#C/C(=C\Nc1ccc2c(c1)OCCO2)c1nc(-c2ccccc2)cs1	-	-	-	-	-	-
O=C(NCCC(c1ccccc1)c1ccccc1)c1cnc2sccn2c1=O	-	-	-	-	-	-
Cc1ccc(CSc2ccc(-c3ccco3)nn2)cc1	3.3	-	-	-	-	-
CN(C)/C=N/C(=S)Nc1ccc(Cl)cc1Cl	-	-	131.8	-	-	-
COc1cccc2cc(NC(=O)C3CCCCC3)c(=O)oc12	-	-	131	-	-	-
COc1cccc(-c2nnc(-c3ccco3)o2)c1	-	-	144.1	-	-	-
C/C(O)=C(/N=O)C(=O)Nc1ccccc1	-	-	-	-	-	-
CCCn1c2c(c(O)c(C(=O)NC)c1=O)CCCC2	-	-	-	-	-	-
SMILES	NF-kB neuron act	STAT3 act	STAT1 activator	STAT1 blocker	APP 5'UTR act	STAT3 inh
Nc1nc(COc2ccc3ccccc3c2)cs1	-	-	137.6	-	-	-
CCOc1ccc(OCC(=O)Nc2ccc(OC)cc2[N+](=O)[O-])cc1	-	-	-	-	-	-
COc1ccc2cc(C(=O)NCc3ccco3)c(=O)oc2c1	3.9	-	-	-	-	-
C/C(=N\NC(=O)c1csc(C)c1C)c1ccco1	3.7	-	-	-	-	-
CC(/C=N/N1CCN(c2ccccc2)CC1)=C\c1ccccc1	-	-	-	-	-	-
Cc1ccc(SCC(=O)Nc2nccs2)cc1	-	-	-	-	-	-
Cc1ccc(C(=O)Nc2nc3ccc(S(C)(=O)=O)cc3s2)s1	-	-	145.6	-	-	-
Cc1cc(Nc2cccc(F)c2)n2c(n1)nc1ccccc12	-	-	-	-	-	-
Cc1ccc(OCC(=O)Nc2ccc(N(C)C)cc2)cc1	-	-	-	-	-	-
O=C(N/N=C/c1cccc(OCC(=O)N2CCCC2)c1)C(=O)Nc1ccccc1F	-	-	-	-	-	-
